CHOP inh: CHOP inhibition in unfolded protein response; CHO-K1 CHOP-promoter luciferase, tunicamycin-induced, 15-18 h; inhibition, % at 10 µM; hit rate 3.8% among 220,000; AID 2732;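 active = compounds that reduced the stress-induced luciferase reporter signal by more than about 70% of percent inhibition, limit read from the data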;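 also: 0% = tunicamycin plus vehicle and 100% = wells without tunicamycin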
hiPSC survival: increases survival of single human iPS cells. hiPSC single-cell survival, ATPlite luminescence; 100% = ROCK inhibitor wells, 0% = DMSO. survival enhancement, % at 20 µM. hit rate 0.044% among 360,000. AID 602274; in the data active = survival enhancement above about 18%;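 also: cells exposed to compounds for 16 hours before the ATP read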
Cardio protect: myocardial damage modulation in H9c2 cells; H9c2 cardiomyocytes, H2O2 injury protection, ATPLite, 2 h; hit rate 0.63% among 360,000; protection from H2O2 cell death, % at 20 µM;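 active = compounds giving at least 50% protection of heart cells from peroxide-induced death in the single-dose screen, raw or plate-pattern-corrected value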;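 also: 0% = DMSO wells with peroxide and 100% = DMSO wells without peroxide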
CHOP UPR activ: activators of apoptotic arm of unfolded protein response (CHOP); hit rate 0.34% among 330,000; CHO-CHOP luciferase reporter, UPR activation, luminescence; percent of tunicamycin response over DMSO baseline; AID 449763; activation, % at 10 µM;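 active = at 10 µM dose, activation of 40% or more, normalized to positive control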;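 also: 100% = tunicamycin at 10 µg/mL and 0% = DMSO alone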
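Assay system: CHO-CHOP cells, stable luciferase reporter of PERK-eIF2a-CHOP signalling / Buffer or medium: F12 plus 10% serum / Compound dosing: one dose, 10 µM in 0.5% DMSO / Times: 6 h compound treatment, 37 °C / Technique: luciferase luminescence / Read-out: % reporter activation, DMSO baseline versus tunicamycin full activation / Benchmarks: tunicamycin and DMSO controls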
UPR XBP1 act: adaptive UPR (XBP1) activation; CHO-XBP1 luciferase reporter, IRE1-XBP1 UPR activation, luminescence; percent of tunicamycin response, DMSO as zero; activation, % at 20 µM; hit rate 0.33% among 330,000; AID 463104;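 active = versus positive control, 20 µM dose yields 30% or more activation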;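 also: 100% = tunicamycin at 10 µg/mL and 0% = DMSO only wells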
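incubation = overnight seeding at 37 °C, 6 h compound treatment at 37 °C | assay system = CHO-XBP1 cells stably carrying IRE1-XBP1-driven luciferase reporter | input = 1000 cells per well | detection = luciferase luminescence | dosing = single point, 20 µM final compound, 1% DMSO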
CHOP inh conf: confirmation of CHOP induction inhibitors | shares compounds with CHOP inh | CHO-CHOP promoter luciferase reporter, tunicamycin-induced, luminescence | inhibition, % at 10 µM | hit rate 45% among 2,100;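 active = mean of three repeat readings of reporter signal inhibition above a set limit, cut at about 70% in these data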;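 also: 0% = tunicamycin plus vehicle and 100% = wells lacking tunicamycin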
CHOP UPR conf: confirmation of apoptotic unfolded protein response (CHOP) activators; shares compounds with CHOP UPR activ; hit rate 64% among 1,000; activation, % at 10 µM; CHO-CHOP cells, CHOP-luciferase reporter luminescence; percent of tunicamycin response, DMSO as zero; in the data active = activation above about 33%;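 also: 0% = DMSO wells and 100% = tunicamycin 10 µg/mL wells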
XBP1 UPR conf: adaptive UPR (XBP1) activation, confirmed; shares compounds with UPR XBP1 act; CHO-XBP1 IRE1-XBP1 luciferase reporter, luminescence; activation, % at 20 µM; hit rate 63% among 1,000; AID 485299;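 active = reporter signal at least 30% of the positive control's activation in two or more of four replicate wells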;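 also: plate controls were DMSO negative control for no effect and tunicamycin 10 µg/mL positive control for full effect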
The depositor's hits bear a star; . = no result given. This is one part of a sample in which hits are shown more often than they occur.

SMILES	CHOP inh	hiPSC survival	Cardio protect	CHOP UPR activ	UPR XBP1 act	CHOP inh conf	CHOP UPR conf	others
CC(=O)c1cccc(N=Cc2c(O)c3ccccc3oc2=O)c1	.	2	3	159*	147*	.	35*	XBP1 UPR conf=93*
Cc1ccc(Cn2ncc(Cl)c(Cl)c2=O)cc1	107*	6	-7	42*	2	-26	21
O=C(NCc1ccccc1Br)c1cccc2c1C(=O)c1ccc(-c3ccc(OC(F)(F)F)cc3)cc1S2(=O)=O	.	-2	-5	98*	115*	.	88*	XBP1 UPR conf=86*
Cc1c(C(=O)NCc2cccnc2)oc2ccc(S(=O)(=O)N3CCC4(CC3)OCCO4)cc12	2	-1	-1	2	-2	.	.
CCN1CCN(Cc2ccc(NC(=O)c3ccc(C)c(NC(=O)c4c[nH]c5cc(C(F)(F)F)ccc5c4=O)c3)cc2C(F)(F)F)CC1	104*	-2	-45	68*	-2	114*	-5
CCOc1cc(C=C(C(=O)OC)C(=O)OC)ccc1OCc1ccc([N+](=O)[O-])cc1	99*	-4	-30	220*	-5	-40	242*
Cc1c(C(=O)NCc2ccccc2C(F)(F)F)sc(=O)n1Cc1ccc(Cl)c(Cl)c1	.	1	-4	.	.	.	.
COc1ccc(-c2ccc(C#N)c(SCC(=O)Nc3sc4c(c3C#N)CCC4)n2)cc1OC	102*	-2	-7	28	41*	16	.	XBP1 UPR conf=56*
Oc1c(Br)cc(Cl)cc1C=Nc1ccc(N2CCOCC2)cc1	18	1	48	-1	-2	.	.
CCOC(=O)c1c(NC(=O)Cc2cccs2)sc(C(=O)NC2CCCCC2)c1C	106*	2	3	10	55*	74*	.	XBP1 UPR conf=43*
Cn1cc(/C=C2\SC(=O)NC2=S)c2ccccc21	40	0	-11	51*	17	.	67*
O=S(=O)(c1ccc(Cl)cc1)c1snnc1-c1ccccc1	.	-6	-17	64*	12	-82	55*
CC(=O)Nc1cc(-c2cccc(NS(C)(=O)=O)c2)cn2c(-c3ccccc3)cnc12	.	-2	9	.	.	.	.
COc1ccccc1Cn1c(=O)oc2ccc(C)cc21	.	1	-2	3	-3	.	.
COc1ccc(Cc2nc3ccc(C(=O)NC(C)c4cn(C)nc4C)cc3o2)cc1 (stereo not given)	.	0	-4	1	-4	.	.
Cc1ccc(C(=O)NCCC(=O)N2CCCC2)cc1	.	1	-1	7	-5	.	.
COc1cccc(-c2c(-c3cc(OC)cc(OC)c3)n(C)c3ccc(-c4cnc(N5CCOCC5)nc4)cc23)c1	.	6	0	104*	124*	.	28	XBP1 UPR conf=93*
NS(=O)(=O)c1ccc(NC(=O)COC(=O)CCCN2C(=O)c3cccc4cccc(c34)C2=O)cc1	.	0	7	1	-3	.	.
N#C/C(=C/c1ccc(N2CCCCCC2)o1)c1ccc(Cl)cc1	103*	-5	-13	92*	-1	31	17
O=C(Nc1ccc(-c2nc3ncccc3o2)cc1)c1ccc(Br)o1	103*	-1	11	5	62*	-18	.	XBP1 UPR conf=4
CC(=O)Nc1ccc(-c2noc(-c3csc([C@@H]4C[C@H](O)[C@@H](CO)O4)n3)n2)cc1	.	-1	4	.	.	.	.
NC(=O)c1ncn([C@@H]2O[C@H](CNCc3cc(Cl)ccc3OCc3ccc(Cl)cc3)[C@@H](O)[C@H]2O)n1	.	2	-1	.	.	.	.
Cc1cnc(NC(=O)c2cc3c(C)nn(Cc4ccccc4Cl)c3s2)s1	104*	-1	15	4	43*	9	.	XBP1 UPR conf=82*
CCn1c(C)cc(/C=C2/SC(=O)N(CC(=O)N3CCCC3)C2=O)c1C	.	0	-2	1	-4	.	.
Cc1cc(C)nc(Nc2nc(C(N)CCc3ccccc3)cs2)n1 (stereo not given)	.	-3	6	.	.	.	.
SMILES	CHOP inh	hiPSC survival	Cardio protect	CHOP UPR activ	UPR XBP1 act	CHOP inh conf	CHOP UPR conf	others
CC1CN(S(=O)(=O)c2ccc(C(=O)Nc3nc(-c4cc5ccccc5o4)cs3)cc2)CC(C)O1 (stereo not given)	107*	-2	-6	13	48*	73*	.	XBP1 UPR conf=134*
Cc1[nH]n(-c2ccccc2)c(=O)c1C=NCC1CCCO1 (stereo not given)	-4	-2	6	2	-2	.	.
CC(C)c1ccc(NC(=O)COC(=O)Cn2cnc3c2c(=O)n(C)c(=O)n3C)cc1	.	-2	2	.	.	.	.
CC1(CO)CCCC1NCCNC1CCCC1(C)CO (stereo not given)	.	0	0	.	.	.	.
Cc1ccc(-c2[nH]ncc2/C=N/n2c(COc3ccccc3)nc3ccccc3c2=O)cc1	99*	0	45	5	37*	108*	.	XBP1 UPR conf=45*
CCOc1cc(NC(=O)CCl)c(OCC)cc1NC(=O)CCl	98*	0	-20	153*	-4	79*	87*
N#C/C(=C\c1c[nH]c2ccccc12)C(=O)c1ccc(O)c(O)c1	-1	.	.	.	.	.	.
CC1=NOC(=O)/C1=C\c1ccc(-c2cc(Cl)ccc2Cl)o1	114*	-2	-39	69*	-8	-20	-9
CCCCC1(COC(=O)CCC(=O)O)C(=O)N(c2ccccc2)N(c2ccccc2)C1=O	.	-1	-5	2	-4	.	.
COc1ccc(Cn2c(SCc3ccc(C)cc3)nc3cc(OC)c(OC)cc3c2=N)cc1Cl	72*	-5	-23	88*	32*	.	39*	XBP1 UPR conf=7
COc1ccccc1OCCCCN1CCN(c2ccccc2OC)CC1	-9	4	1	-1	-1	.	.
COC(=O)c1c(NC(=O)CC2Nc3ccccc3NC2=O)sc(C)c1C (stereo not given)	35	-1	16	160*	47*	.	40*	XBP1 UPR conf=31*
O=C(/C=C/Sc1ccc(C(F)(F)F)cn1)c1ccccc1	104*	4	-9	84*	-1	-31	47*
CC1=CN2C(c3cccc([N+](=O)[O-])c3)=NON(c3ccc(C)cn3)C2C=C1 (stereo not given)	.	0	-11	.	.	.	.
N#CC(Cc1ccc(O)c(O)c1)C(=O)N1CCc2ccccc21 (stereo not given)	-7	.	.	.	.	.	.
Cc1ccc(C(O)c2ncc(-c3ccc4ccccc4c3)[nH]2)cc1F (stereo not given)	.	0	-22	.	.	.	.
O=C(Nc1ccc(-c2nc3ccccc3o2)cc1)c1ccc2c(c1)OCO2	85*	0	-20	46*	88*	.	7	XBP1 UPR conf=24
Cc1cc(N2CCN(c3ccc([N+](=O)[O-])c4cccnc34)CC2)c2ccccc2n1	105*	-2	-27	42*	104*	54	53*	XBP1 UPR conf=62*
